Source: PubChem (several laboratories)
CSN inh – inhibitors of CSN-mediated cullin deneddylation, primary screen, biochemical, fluorescence polarization, uHTS. inhibition, % at 12.5 µM. Purified CSN, SCF-Nedd8-OG deneddylation. 360,000 tested, 0.38% active. COP9 signalosome complex subunit 5 (Homo sapiens), Q92905;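 active = pattern-corrected inhibition above about 35%, with an unprinted fluorescence ratio check between 0.5 and 1.5, limit read from the data, passing the limit was not always enough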;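 also: 0% = enzyme with substrate and 100% = substrate without enzyme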
Target sequence (Q92905 whole entry, looked up, one chain of several): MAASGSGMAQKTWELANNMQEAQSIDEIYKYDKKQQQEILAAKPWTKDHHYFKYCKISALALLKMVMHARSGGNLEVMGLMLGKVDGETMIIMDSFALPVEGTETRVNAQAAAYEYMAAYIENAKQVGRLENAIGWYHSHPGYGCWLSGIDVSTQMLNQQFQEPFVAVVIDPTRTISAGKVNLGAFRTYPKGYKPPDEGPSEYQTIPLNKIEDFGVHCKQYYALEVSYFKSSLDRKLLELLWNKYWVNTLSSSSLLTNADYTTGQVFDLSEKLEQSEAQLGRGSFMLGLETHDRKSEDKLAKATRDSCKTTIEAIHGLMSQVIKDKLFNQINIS
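Schedule: reaction 90 min, room temperature / Assay system: HEK293T-derived human Csn5 enzyme / Input: Csn5 at 0.24 nM final / Measure: inhibition of Csn5 cleavage, % / Control set: substrate-only high control, full reaction low control / Technique: fluorescence polarization of the substrate / Buffer or medium: Tris/NaCl/DTT buffer, pH 7.5 / Reagent: SCFSkp2-Nedd8OG substrate at 10 nM final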
TPT1 inhibitor – Candida albicans TPT1 enzyme inhibitors, primary screen, biochemical, fluorescence polarization; tRNA 2'-phosphotransferase TPT1 (Candida albicans SC5314); recombinant caTPT1, FP RNA substrate dephosphorylation; inhibition, % at 5 µM; 300,000 tested, 0.81% active;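 active = inhibition above the mean of all tested compounds plus 3 SD, set per screening campaign, cut at about 24% in these data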;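 also: plate controls were DMSO alone for no effect and ferristatin control at 100 nM for full effect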
HNF4A DNA FP – change in binding of human HNF4A to DNA, primary screen, biochemical, fluorescence polarization, FITC-DNA; Hepatocyte nuclear factor 4-alpha (Homo sapiens), P41235; AID 1224865, 2016; activity change, % at 10 µM; 1 h; 360,000 tested, 0.3% active; in the data active = activity change above about 30%, passing the limit was not always enough
CRFBP-R2 block – antagonists of CRF-BP/CRF-R2 complex, primary screen, cell-based, HEK293, calcium dye fluorescence, uHTS; CRF-induced calcium fluorescence; inhibition, % at 11.8 µM; 350,000 tested, 0.59% active; AID 588475, 2011;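 active = inhibition of the ligand-induced calcium signal above about 50% at the single tested concentration, limit read from the data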
Rpn11 block – Rpn11 (PSMD14) deubiquitinase inhibitors, primary screen, biochemical, fluorescence polarization, uHTS | 26S proteasome non-ATPase regulatory subunit 14 (Homo sapiens), O00487 | human 26S proteasome, Ub4-pepOG fluorescence polarization; 20S core pre-blocked with epoxomicin | calls only at 20 µM | 360,000 tested, 0.59% active | AID 588493, 2011;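 active = inhibition at 20 µM, scaled to each plate's controls, above about 33%, limit read from the data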
Target sequence (O00487 whole entry, looked up): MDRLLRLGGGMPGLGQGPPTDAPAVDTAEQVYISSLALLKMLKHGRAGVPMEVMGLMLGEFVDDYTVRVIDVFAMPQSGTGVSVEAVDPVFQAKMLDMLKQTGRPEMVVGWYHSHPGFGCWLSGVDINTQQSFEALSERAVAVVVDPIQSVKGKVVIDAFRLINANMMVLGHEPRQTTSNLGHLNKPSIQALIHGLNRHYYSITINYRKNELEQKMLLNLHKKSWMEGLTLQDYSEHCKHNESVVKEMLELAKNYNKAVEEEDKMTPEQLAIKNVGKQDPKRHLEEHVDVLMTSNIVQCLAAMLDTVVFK
CRFR2-BP ag – agonists of CRF-BP/CRF-R2 complex, primary screen, cell-based, HEK293, calcium dye fluorescence, uHTS; activation, % at 13.2 µM; CRF-binding protein / CRF receptor 2 complex (human); calcium dye fluorescence (FLIPR); percent of saturating CRF peptide response; AID 588473, 2011; 350,000 tested, 0.46% active;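 active = activation of at least 50%, plus an integration ratio under a set limit after plate pattern correction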;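 also: plate controls were neutral control wells without compound for no effect and CRF at EC100 for full effect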
* marks the source's active call; other numbers are inactive results; i = inactive; . = no result shown. A selection: hits, their analogues and other compounds. The true share with any hit is near 2.3%.

SMILES	CSN inh	TPT1 inhibitor	HNF4A DNA FP	CRFBP-R2 block	Rpn11 block	CRFR2-BP ag
COc1ccc(N2C(=O)/C(=C\c3ccco3)N=C2SCC(=O)NC(C)C)cc1Cl	-0.3	11.1	4.3	12.5	i	-0.8
CC(C)(C)c1nc2sc3c(c2c(=O)o1)CCCC3	4.3	2.1	-2.6	4.7	i	-1.1
C[C@]12c3[nH]c4ccccc4c3CCN1C(=O)C(CC(=O)NCC13CC4CC(CC(C4)C1)C3)C[C@@H]2C(=O)N1CCOCC1 (stereo not given in full)	-6.0	.	-3.4	-47.9	i	55.1*
OC(c1ccccc1)(c1nc(-c2ccc3c(c2)OCO3)cs1)C(F)(F)F (stereo not given)	-2.6	.	2.2	.	i	.
COc1cccc2cc(-c3nc(-c4cccs4)cs3)c(=O)oc12	15.5	1.0	40.5*	-2.5	.	11.6
CC(C(=O)Nc1sccc1C(N)=O)N1C(=O)C2CC=CCC2C1=O (stereo not given)	1.9	1.7	3.7	63.2*	i	-3.4
COc1ccccc1/C=C/C=N/NC(=O)c1ccccn1	6.0	-0.5	4.9	-2.9	i	1.1
O=[N+]([O-])c1ccc(C=CC=Cc2ccccc2)cc1	36.5*	.	26.0	8.0	.	-1.0
C#CCOCCOCCOCCNc1nc(N2CCN(C(=O)CCCCCCCCCCNC(=O)[C@H](CO)n3cc(CCCSC)nn3)CC2)nc(N2CCN(C(=O)CCCCCCCCCCNC(=O)[C@H](CCCCN)n3cc(C[C@@H](C)CC)nn3)CC2)n1	.	-2.5	.	.	.	.
COCCN(C(=O)c1cc(-c2ccco2)nc2ccccc12)c1c(N)n(Cc2ccccc2)c(=O)[nH]c1=O	37.2*	.	-19.5	4.5	i	-1.0
CCOC(=O)c1ccc(NC(=O)c2cnccn2)cc1	-4.3	.	1.1	8.1	i	0.2
CCC(=O)N1c2ccccc2-c2nnc(SC)nc2OC1c1ccc(N(C)C)cc1 (stereo not given)	-0.1	0.9	3.2	6.4	i	-2.4
COc1cc(NC(=O)CSc2nc3c(C)ccc(C)c3cc2C)c(C(=O)O)cc1OC	-12.3	-2.4	-2.2	98.7*	i	0.4
C=CCn1c(-c2ccc(OC)cc2)nc2ccccc21	0.9	0.2	0.9	-180.0	i	154.4*
COc1ccc(OCC(=O)Nc2c(C(=O)N(CCN(C)C)Cc3ccco3)oc3ccccc23)cc1	-2.5	-1.0	-2.4	-21.6	i	2.6
Cc1cc(=O)oc2cc(OCC(=O)N/N=C/c3ccccc3O)ccc12	105.9*	-2.5	2.2	3.3	i	0.7
Cc1cc(O)c(C2=Nc3ccccc3SC(c3ccc(Cl)cc3)C2)c(=O)o1 (stereo not given)	-4.3	6.4	0.8	83.5*	i	0.0
COc1ccc(/C=N/NC(=O)c2nnn(-c3nonc3N)c2-c2cccc(OC)c2)cc1	-0.7	1.7	-3.0	-59.6	i	4.9
CN1CCS/C1=C\C=C1/SC(=S)N(CC(=O)O)C1=O	-71.1	.	154.2	-75.6	.	107.1*
Cc1c(Nc2cc(Cl)c3nonc3c2[N+](=O)[O-])c(=O)n(-c2ccccc2)n1C	-22.1	.	-3.8	42.8	i	-7.6
COC(=O)c1ccc2nc(-c3cccc(Cl)c3)c(Cc3cccc(Cl)c3)n2c1	2.9	.	3.7	.	.	.
CCSc1nnc(NC(=O)C(CC)(C(F)(F)F)C(F)(F)F)s1	0.6	-5.1	-7.2	55.5*	i	31.1
O=C1N/C(=N/N=C/c2ccc(F)cc2)SC1c1ccccc1 (stereo not given)	2.6	2.1	3.2	52.3*	i	-1.0
Cc1c(C)n2c(SCC(=O)Nc3ccc4c(c3)OCCO4)nnc2[nH]c1=O	3.3	-6.1	-0.5	-3.7	i	1.0
CN(C)C(=O)COC(=O)[C@H](Cc1ccccc1)NC(=O)c1ccco1	1.6	-4.4	-1.7	-41.7	i	106.6*
SMILES	CSN inh	TPT1 inhibitor	HNF4A DNA FP	CRFBP-R2 block	Rpn11 block	CRFR2-BP ag
Cc1cc(C(=O)COC(=O)CCc2nc3ccccc3s2)c(C)n1C	-1.0	-0.6	-1.7	1.6	i	-1.7
CCS(=O)(=O)Nc1ccc(-c2nnc(SCC(=O)c3ccc(NC(C)=O)c(OC)c3)o2)cc1	45.8*	-5.0	1.6	29.7	i	-4.2
Cc1ccc(-n2c(O)c(C=Nc3ccccc3-c3n[nH]c(=S)[nH]c3=O)c3ccccc3c2=O)cc1C	10.3	.	-1.9	35.0	i	0.6
CCN1CCN(c2ccc(S(=O)(=O)N3CCOCC3)cc2NC(=O)c2cc(Cl)nc3ccccc23)CC1	4.5	1.0	4.4	81.9*	i	-0.6
CN1CC=C2C(C#N)=C(N)C(C#N)(C#N)[C@H](c3cccs3)[C@H]2C1	-42.0	-53.5	-75.3	-67.0	i	52.9*
CC(C)Oc1ccc(/C=N/NC(=O)C(CSCc2ccccc2)NC(=O)c2ccc([N+](=O)[O-])cc2)cc1 (stereo not given)	3.9	4.4	9.3	-46.3	i	104.1*
O=c1cc(C(F)(F)F)[nH]c2c(C(F)(F)F)cccc12	0.9	-0.1	-6.4	33.0	i	54.3*
CN(CCOC(=O)c1cccc(Br)c1)C(C)(C)C	-0.2	-0.7	0.3	8.3	i	7.3
COCCn1c(-c2ccccc2)csc1=Nc1cccnc1	-8.5	-0.8	0.2	92.5*	i	-0.3
COc1ccccc1CN1CCCC(C(=O)N(C)Cc2ccccc2)C1 (stereo not given)	-4.6	.	-0.4	55.3*	i	2.8
Cc1csc(NC(=O)/C=C/c2ccc3c(c2)OCO3)n1	-3.2	-2.5	-1.6	0.0	i	-4.5
C=CCSc1nnc(-c2c[nH]c3ccccc23)n1CC	-1.6	.	1.9	-6.7	i	-1.9
COc1c(Cl)cc(-c2noc(C)c2C(=O)NCc2ccc3c(c2)OCO3)cc1Cl	-5.0	-4.4	2.0	-37.1	i	70.6*
Cc1ccc(C)c(S(=O)(=O)ON2C(=O)c3ccccc3C2=O)c1	1.2	-1.6	3.2	62.7*	i	1.5
O=C(C1=C(O)C(=O)N(CCN2CCOCC2)C1c1cccc(O)c1)c1cc2ccccc2o1 (stereo not given)	-0.9	.	4.4	1.2	i	-5.5
CC1CCC(NC(=O)CN(C)S(=O)(=O)c2cnc[nH]2)CC1 (stereo not given)	6.2	1.1	-2.7	15.6	i	-2.4
